A short description of experiment [1]: Antiproliferative activity against BAEC after 3 days by MTT assay. Particulars: Bos taurus, 72 h. Type of experiment: functional. The method in brief: (§1)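 MTT dye reduction. 3×10^3 BAE cells (collagenase-isolated) or 5×10^3 HT-29 cells per well in DMEM with 10% FBS, exposed to serial dilutions for 3 days at 37 °C, 5% CO2. MTT (5 mg/ml in PBS) added for 4 h, formazan dissolved in 0.04 N HCl/2-propanol, absorbance at 550 nm. Triplicate; IC50 is the concentration giving 50% survival. Compounds from 10 mg/mL DMSO stocks.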

Experiment [2] is described as follows: Antiangiogenic activity against BAEC assessed as inhibition of tube formation after 7 hrs by matrigel assay. Type of experiment: functional. As to conditions: Bos taurus. The method, boiled down:
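Wells coated with Matrigel (about 10.5 mg/mL), polymerized at least 30 min at 37 °C. 5×10^4 BAE cells seeded in DMEM with a range of compound concentrations. Incubated 7 h at 37 °C, 5% CO2, then viewed and photographed at 200×. Two observers scored tube formation. Value is the minimal concentration inhibiting differentiation.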

Experiment [3] concerns HT-29. The experiment is described as follows: Antiproliferative activity against human HT-29 cells after 3 days by MTT assay. The experiment is classed as functional, cell-based. As to conditions: HT-29, 72 h. The method in brief:
as §1
(Tetrazolium dyes change colour on reduction, which living cells bring about.)

The subject of experiment [4] is HT-29. The experiment is described as follows: Inhibition of VEGF protein production in human HT-29 cells at 10 ug/mL after 72 hrs by ELISA relative to control; values are per cent of control. Particulars: HT-29, 72 h. On the technique in general: An ELISA detects its analyte on a solid surface through an enzyme-linked reagent.
For experiment [5], the system named is HT-29. In words: Inhibition of VEGF mRNA expression in human HT-29 cells at 10 ug/mL after 48 hrs by RT-PCR analysis relative to control; values are per cent of control. As to conditions: HT-29, 48 h.
For experiment [6], the system named is HT-29. In words: Inhibition of VEGF protein production in human HT-29 cells at 20 ug/mL after 72 hrs by ELISA relative to control; values are per cent of control. Particulars: HT-29, 72 h.
Experiment [7] deals with HT-29. The experiment is described as follows: Inhibition of VEGF mRNA expression in human HT-29 cells at 20 ug/mL after 48 hrs by RT-PCR analysis relative to control; values are per cent of control. Particulars: HT-29, 48 h.
The subject of experiment [8] is HT-29. In words: Inhibition of VEGF protein production in human HT-29 cells at 10 ug/mL after 72 hrs by ELISA relative to control. The experiment is classed as functional. The method, boiled down: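 HT-29 cells at 70–80% confluence were serum-starved 24 h, then treated 72 h with compound in DMSO. VEGF secreted into culture supernatants was measured by human VEGF ELISA kit in ng/mL and compared with untreated and DMSO controls. At least three measurements per condition; mean ± SEM; one-sample t-tests.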

Values after ≈ are worked out from the molar mass of the structure shown. Active and inactive are the calls of the source. The rule behind the calls is not given here.

For the molecule `COc1ccc(/C=C/c2ccccc2)cc1`, the half-inhibitory concentration (IC50) (as a rule, the midpoint of a concentration-inhibition curve) in experiment [1] is 418 µM; in experiment [3], 26 µM. Besides, the MIC (as a rule, the lowest concentration found to suppress growth) in experiment [2] is 475 µM (≈ 99.9 µg/mL).
With `Oc1cccc(/C=C/c2ccccc2)c1` [(E)-3-STILBENOL], the values for the half-inhibitory concentration (IC50) in experiment [1] and in experiment [3] were 91.7 µM and 127 µM, respectively. In experiment [2], the minimum inhibitory concentration (MIC) came to 32 µM (≈ 6.28 µg/mL).
Regarding `C=CCOc1ccccc1/C=C/c1ccccc1`, the IC50 is 313 µM in experiment [1] and 55 µM in experiment [3]. Further, the level, % of control at 10 µg/mL in experiment [4] amounted to 41%; in experiment [5], 50%. Also, the MIC in experiment [2] amounted to 53 µM (≈ 12.5 µg/mL).
For the molecule `C=CCOc1ccc(/C=C/c2ccccc2)cc1`, the values for the IC50 in experiment [1] and in experiment [3] were over 400 µM and 23 µM, respectively. Moreover, in experiment [2], the MIC amounted to 106 µM (≈ 25 µg/mL).
On the same counts, the results for `Oc1ccc(/C=C/c2ccccc2)cc1` [(E)-4-STYRYLPHENOL] are 33.6 µM, 34.6 µM and 32 µM (≈ 6.28 µg/mL).
On to `Oc1ccc(/C=C/c2cc(O)cc(O)c2)cc1` [RESVERATROL], for which the concentration for half-maximal inhibition (IC50) worked out at 48 µM in experiment [1] and 110 µM in experiment [3]. Besides, the level, % of control at 20 µg/mL was 65% in experiment [6] and 86% in experiment [7]. Besides, the minimal inhibitory concentration (MIC) in experiment [2] turned out to be 54.8 µM (≈ 12.5 µg/mL).
Take `Oc1ccccc1/C=C/c1ccccc1`: the half-inhibitory concentration (IC50) was 107 µM in experiment [1] and 112 µM in experiment [3]. Besides, the level, % of control at 10 µg/mL in experiment [4] was determined as 41%; in experiment [5], 91%. Moreover, the MIC in experiment [2] is 32 µM (≈ 6.28 µg/mL).
Take `COc1ccccc1/C=C/c1ccccc1`: the 50% inhibitory concentration (IC50) amounted to 152 µM in experiment [1] and 42.8 µM in experiment [3]. Also, the level, % of control at 10 µg/mL in experiment [5] is 70%. In addition, in experiment [2], the MIC was 59.5 µM (≈ 12.5 µg/mL). For the same molecule, the inhibition result in experiment [8] was “Active”.

(Values after ChEMBL document CHEMBL2385016, “Inhibition of VEGF expression in cancer cells and endothelial cell differentiation by synthetic stilbene derivatives” (Bioorg Med Chem, 2013).)
